Data reported in ChEMBL document CHEMBL4138255, “Discovery of a Slow Tight Binding LPA1 Antagonist (ONO-0300302) for the Treatment of Benign Prostatic Hyperplasia” (ACS Med Chem Lett, 2017).
pIC50, pKd: −log10 of the molar value. One block for each molecule: values may come before it. Activity calls are given as the source filed them. The calls are words filed in the database; no cut-off is given here.

Legend:
Rattus norvegicus [1] = assay: Inhibition of LPA-induced increase of intraurethral pressure in rat at 3 mg/kg, po measured at 18 hrs relative to control; format: functional
Method in brief: (§1)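 Conscious rats were given compound or vehicle (20% STPG) orally, 3 mg/kg. At 1, 3, 6, 9, 12, 18 or 24 h, LPA (300 μg/kg) was injected i.v. and intraurethral pressure was measured under short-term anesthesia. Inhibition was calculated versus vehicle. ID50 was determined from oral dose–response at 1 h.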

[2] = molecular target: T1, Lysophosphatidic acid receptor 1 (Homo sapiens, UniProt Q92633); assay: Binding affinity to recombinant human LPA1 expressed in CHO cell membranes measured after 2 hrs at 37 degC by scintillation counting method
T1 sequence (Q92633 whole entry): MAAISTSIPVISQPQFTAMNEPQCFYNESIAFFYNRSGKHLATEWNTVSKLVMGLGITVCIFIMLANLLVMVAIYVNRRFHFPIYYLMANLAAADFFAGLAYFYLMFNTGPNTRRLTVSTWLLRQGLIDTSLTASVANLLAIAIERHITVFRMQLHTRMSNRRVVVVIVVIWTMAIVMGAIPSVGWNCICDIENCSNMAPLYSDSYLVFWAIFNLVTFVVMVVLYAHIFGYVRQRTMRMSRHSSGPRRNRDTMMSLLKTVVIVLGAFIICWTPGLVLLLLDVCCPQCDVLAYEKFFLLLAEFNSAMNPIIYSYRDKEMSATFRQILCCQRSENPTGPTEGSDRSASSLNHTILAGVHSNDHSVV

[3] = molecular target: T1, Lysophosphatidic acid receptor 1; assay: Antagonist activity at recombinant human LPA1 expressed in CHO cell […] pretreated for 24 hrs prior to Fura-2-AM dye addition for 1 hr followed by LPA stimulation measured after 3 mins by fluorescence assay; format: functional, cell-based
Method in brief: (§2)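 Ca²⁺ mobilization in CHO cells stably expressing LPA1. Compound was added at cell seeding and incubated 24 h, and was held at the same concentration through Ca²⁺-indicator loading and LPA stimulation. In the wash-out variant, compound was removed before LPA stimulation. IC50 was obtained with 95% confidence intervals.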

Canis familiaris [4] = assay: Inhibition of LPA-induced increase of intraurethral pressure in dog at 1 mg/kg, po measured after 24 hrs relative to control; format: functional; conditions: Canis lupus familiaris
[5] = Total clearance in rat at 1 mg/kg, iv; format: ADME, organism-based; conditions: in vivo
[6] = molecular target: T1, Lysophosphatidic acid receptor 1; assay: Binding affinity to recombinant human LPA1 expressed in CHO cell membranes measured after 1 hr by scintillation counting method; conditions: for Bmax: tested as the 3H-labelled form
[7] = molecular target: T1, Lysophosphatidic acid receptor 1; assay: Binding affinity to recombinant human LPA1 expressed in CHO cell membranes measured after 2 hrs at 4 degC by scintillation counting method
[8] = molecular target: T1, Lysophosphatidic acid receptor 1; assay: Antagonist activity at recombinant human LPA1 expressed in CHO cells assessed as reduction in LPA-induced intracellular calcium level pretreated followed by LPA addition by Fura-2-AM dye based fluorescence assay; format: functional, cell-based
Method in brief: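 LPA-induced Ca²⁺ mobilization in CHO cells stably expressing the LPA1 receptor, with 10 min incubation. IC50 was obtained by nonlinear regression of 4-point dose–response curves, with 95% confidence intervals.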

[9] = molecular target: T1, Lysophosphatidic acid receptor 1; assay: Binding affinity to recombinant human LPA1 expressed in CHO cell membranes measured after 2 hrs by scintillation counting method; conditions: for Bmax: tested as the 3H-labelled form
[10] = Half life in human microsomes in presence of NADPH; format: ADME, Microsome
[11] = molecular target: T1, Lysophosphatidic acid receptor 1; assay: Antagonist activity at recombinant human LPA1 expressed in CHO cell […] pretreated for 24 hrs prior to Fura-2-AM dye addition for 1 hr followed by compound washout and subsequent LPA stimulation measured after 3 mins by fluorescence assay; format: functional, cell-based; method in brief: as §2
[12] = molecular target: T1, Lysophosphatidic acid receptor 1; assay: Binding affinity to recombinant human LPA1 expressed in CHO cell membranes measured after 4 hrs by scintillation counting method; conditions: for Bmax: tested as the 3H-labelled form
[13] = molecular target: T1, Lysophosphatidic acid receptor 1; assay: Binding affinity to recombinant human LPA1 expressed in CHO cell membranes measured after 0.5 hrs by scintillation counting method; conditions: for Bmax: tested as the 3H-labelled form
[14] = molecular target: T1, Lysophosphatidic acid receptor 1; assay: Binding affinity to recombinant human LPA1 expressed in CHO cell membranes measured after 2 hrs at room temperature by scintillation counting method
Canis familiaris [15] = assay: Inhibition of LPA-induced increase of intraurethral pressure in dog at 1 to 3 mg/kg, po measured up to 24 hrs; format: functional, organism-based; conditions: Canis lupus familiaris
Method in brief: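 Conscious dogs were dosed orally at 1 or 3 mg/kg. LPA (300 μg/kg i.v.) was injected at 0.5, 1, 2, 4, 6, 9, 12 and 24 h, and intraurethral pressure was measured in conscious animals. Response was expressed as % of each dog's predose (0 h) IUP.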

[16] = Half life in rat microsomes in presence of NADPH; format: ADME, Microsome
[17] = molecular target: Lysophosphatidic acid receptor 1 (Rattus norvegicus) (UniProt P61794); assay: Antagonist activity at LPA1 in CD(SD)IGS rat urethra assessed as inhibition of LPA-induced urethra contraction at 1 uM pretreated for 30 mins prior to LPA addition followed by compound washout every 10 minutes for 2 times and subsequent LPA stimulation; format: functional
Lysophosphatidic acid receptor 1 (Rattus norvegicus), sequence (P61794 whole entry): as the sequence (Q92633 whole entry) above, with I4A, I8S, P22Q, H40Y, I61V, E193D, N194H, I269V, S331N, T335N counted along it
Method in brief: (§3)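 Isolated rat urethra. Contraction to 10 μM LPA was recorded as 100% control. Medium was exchanged, then 1 μM test compound was added for 30 min and contraction to 10 μM LPA recorded. Tissue was washed with compound-free medium three times every 10 min before each LPA re-challenge, two wash-out rounds. Expressed as % inhibition, mean ± SD, n = 3.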

Rattus norvegicus [18] = assay: Inhibition of LPA-induced increase of intraurethral pressure in po dosed rat measured after 1 hr; format: functional; conditions: for ED50: read-out: ID50 (the source's name); method in brief: as §1
[19] = molecular target: Lysophosphatidic acid receptor 1 (Rattus norvegicus) (UniProt P61794); assay: Antagonist activity at LPA1 in CD(SD)IGS rat urethra assessed as inhibition of LPA-induced urethra contraction at 1 uM pretreated for 30 mins followed by LPA addition; format: functional; method in brief: as §3
Rattus norvegicus [20] = assay: Inhibition of LPA-induced increase of intraurethral pressure in rat at 3 mg/kg, po measured after 6 hrs relative to control; format: functional; method in brief: as §1
Rattus norvegicus [21] = assay: Inhibition of LPA-induced increase of intraurethral pressure in rat at 3 mg/kg, po measured after 1 hr relative to control; format: functional; method in brief: as §1
Rattus norvegicus [22] = assay: Inhibition of LPA-induced increase of intraurethral pressure in rat at 3 mg/kg, po measured after 3 hrs relative to control; format: functional; method in brief: as §1
Rattus norvegicus [23] = assay: Inhibition of LPA-induced increase of intraurethral pressure in rat at 3 mg/kg, po measured up to 12 hrs relative to control; format: functional; method in brief: as §1
Rattus norvegicus [24] = assay: Inhibition of LPA-induced increase of intraurethral pressure in po dosed rat measured after 6 hrs; format: functional; method in brief: as §1

SMILES: COc1cc([C@@H](O)[C@@H](CC2Cc3ccccc3C2)Cn2ccc(CCC(=O)O)c2)cc(OC)c1C
- inhibition in vivo at 3 mg/kg (Rattus norvegicus [1]): 47%
- Bmax ([2]; tested as the 3H-labelled form): 1110 cpm
- pIC50 [3]: 9.80
- inhibition in vivo at 1 mg/kg (Canis familiaris [4]): 30%
- clearance [5]: 20.5 mL/min/kg
- Bmax [6]: 973 cpm
- Bmax ([7]; tested as the 3H-labelled form): 1030 cpm
- pIC50 [8]: 7.07
- Bmax [9]: 942 cpm
- half-life [10]: 1.32 h
- pIC50 [11]: 9.72
- Bmax [12]: 956 cpm
- Bmax [13]: 974 cpm
- Bmax ([14]; tested as the 3H-labelled form): 942 cpm
- inhibition (Canis familiaris [15]): Active
- half-life [16]: 0.25 h

SMILES: COc1cc(C(=O)C(CCCc2ccccc2)Cc2ccc(CC(=O)O)cc2)cc(OC)c1C (stereo not given)
- pIC50 [8]: 6.34

SMILES: [3H]C(C(=O)O)C([3H])c1ccn(C[C@H](CC2Cc3ccccc3C2)[C@H](O)c2cc(OC)c(C)c(OC)c2)c1 (stereo not given in full)
- pKd [2]: 9.47
- pKd [6]: 8.90
- pKd [7]: 7.65
- pKd [9]: 9.13
- pKd [12]: 9.31
- pKd [13]: 8.63
- pKd [14]: 9.13

SMILES: [3H]C(CN(Cc1ccc(CC(=O)O)cc1)C(=O)c1cc(OC)c(C)c(OC)c1)C([3H])c1ccccc1 (stereo not given)
- pKd [6]: 8.18
- pKd [9]: 8.22
- pKd [12]: 7.99
- pKd [13]: 8.09

SMILES: COc1cc([C@@H](O)[C@@H](CCCc2ccccc2)Cc2ccc(CC(=O)O)cc2)cc(OC)c1C
- pIC50 [8]: 7.21
- inhibition [17]: Active
- inhibition (Rattus norvegicus [18]): Dose-dependent effect
- ED50 (Rattus norvegicus [18]): 0.97 mg/kg
- inhibition [19]: Active

SMILES: COc1cc([C@@H](O)[C@@H](CCCc2ccsc2)Cn2ccc(CC(=O)O)c2)cc(OC)c1C
- inhibition in vivo at 3 mg/kg (Rattus norvegicus [20]): 23%
- clearance [5]: 16.4 mL/min/kg
- pIC50 [8]: 7.64
- half-life [10]: 1 h
- inhibition in vivo at 3 mg/kg (Rattus norvegicus [21]): 75%
- half-life [16]: < 0.25 h

SMILES: COc1cc(C(=O)N(CCCc2ccccc2)Cc2ccc(CC(=O)O)cc2)cc(OC)c1C
- Bmax [6]: 3560 cpm
- inhibition [17]: inactive
- Bmax [9]: 2450 cpm
- inhibition [19]: Active
- Bmax [12]: 2740 cpm
- Bmax [13]: 3420 cpm

SMILES: COc1cc([C@@H](O)[C@@H](CCCc2cccs2)Cn2ccc(CCC(=O)O)c2)cc(OC)c1C
- inhibition (Rattus norvegicus [20]): inactive
- pIC50 [8]: 7.35
- half-life [10]: 1.25 h
- inhibition in vivo at 3 mg/kg (Rattus norvegicus [22]): 70%
- half-life [16]: < 0.25 h

SMILES: COc1cc([C@@H](O)[C@@H](CCCc2ccsc2)Cn2ccc(CCC(=O)O)c2)cc(OC)c1C
- inhibition (Rattus norvegicus [20]): inactive
- pIC50 [8]: 7.42
- half-life [10]: 1.1 h
- inhibition in vivo at 3 mg/kg (Rattus norvegicus [22]): 70%
- half-life [16]: < 0.25 h

SMILES: COc1cc([C@@H](O)[C@@H](CC2Cc3ccccc3C2)Cn2ccc(CC(=O)O)c2)cc(OC)c1C
- clearance [5]: 19.2 mL/min/kg
- pIC50 [8]: 7.21
- half-life [10]: 1.08 h
- inhibition in vivo at 3 mg/kg (Rattus norvegicus [23]): 52%
- inhibition (Canis familiaris [15]): Active
- half-life [16]: 0.567 h

SMILES: COc1cc(C(=O)N(C/C=C/c2ccccc2)Cc2ccc(CC(=O)O)cc2)cc(OC)c1C
- pIC50 [8]: < 6.00
- half-life [10]: 2.72 h
- half-life [16]: > 3.33 h

SMILES: COc1cc([C@@H](O)[C@@H](CCCc2ccccc2)Cn2nc(C)c(CC(=O)O)c2C)cc(OC)c1C
- pIC50 [8]: 6.28

SMILES: COc1cc([C@@H](O)[C@@H](CCCc2cccs2)Cn2ccc(CC(=O)O)c2)cc(OC)c1C
- inhibition (Rattus norvegicus [20]): inactive
- pIC50 [8]: 7.54
- half-life [10]: 1.37 h
- inhibition in vivo at 3 mg/kg (Rattus norvegicus [22]): 70%
- half-life [16]: < 0.25 h

Second part, led by results:

- pIC50 [8]: 7.47
SMILES: COc1cc([C@@H](O)[C@@H](CCCc2ccccc2)Cn2cc(CCC(=O)O)cn2)cc(OC)c1C

- pIC50 [8]: 6.92
SMILES: COc1cc([C@@H](O)[C@@H](CCCc2ccccc2)Cn2ccc(C(=O)O)c2)cc(OC)c1C

- pIC50 [8]: 7.66
SMILES: COc1cc([C@@H](O)[C@@H](CCCc2ccccc2)Cn2ccc(CCC(=O)O)c2)cc(OC)c1C

- pIC50 [8]: 6.74
SMILES: COc1cc([C@@H](O)[C@@H](CCCc2ccccc2)Cn2cnc(CC(=O)O)c2)cc(OC)c1C

- pIC50 [8]: 7.40
SMILES: COc1cc([C@@H](O)[C@@H](CCCc2ccccc2)Cn2ccc(CCC(=O)O)n2)cc(OC)c1C

- pIC50 [8]: 7.52
SMILES: COc1cc([C@@H](O)[C@@H](CCCc2ccccc2)Cn2cc(CC(=O)O)cn2)cc(OC)c1C

- pIC50 [8]: 7.49
SMILES: COc1cc([C@@H](O)[C@@H](CCCc2ccccc2)Cn2ccc(CC(=O)O)n2)cc(OC)c1C

- clearance [5]: 50.1 mL/min/kg
- pIC50 [8]: 7.89
- half-life [10]: 0.817 h
- half-life [16]: < 0.25 h
SMILES: COc1cc([C@@H](O)[C@@H](CCCc2ccccc2)Cn2ccc(CC(=O)O)c2)cc(OC)c1C
- inhibition in vivo at 3 mg/kg (Rattus norvegicus [20]): 33%
- inhibition (Rattus norvegicus [21]): Active
- ED50 (Rattus norvegicus [18]): 0.6 mg/kg
- inhibition (INH) (Rattus norvegicus [24]): 33%
